{"data": "Assay results from different studies", "target": "Mu-type opioid receptor (OPRM1, Homo sapiens, UniProt P35372)", "note": "Protocols differ between the studies behind these lines."}
{"Structure (SMILES)": "Cc1cccc(C)c1-c1cnc2c(c1)C[C@@]1(OCCCc3ccccc3)[C@H]3Cc4ccc(O)c5c4[C@@]1(CCN3CC1CC1)[C@H]2O5", "effect on": "cell-free assay", "measurement": "Ki", "value": "~200 nM"}
{"Structure (SMILES)": "COc1ccc2c(c1)[C@]13CCCC[C@@H]1[C@H](C2)N(C)CC3", "effect on": "ligand displacement", "method": "radioligand", "measurement": "IC50", "value": "1700 nM"}
{"Structure (SMILES)": "CCCO[C@@]12Cc3cc(-c4ccccc4)cnc3[C@@H]3Oc4c(O)ccc5c4[C@@]31CCN(CC1CC1)[C@@H]2C5", "effect on": "cell-free assay", "measurement": "Ki", "value": "499 nM"}
{"Structure (SMILES)": "Cc1cc(O)cc(C)c1C[C@H](N)C(=O)N1Cc2ccccc2C[C@H]1C(=O)NCC(=O)NCc1ccc([N+](=O)[O-])cc1", "effect on": "ligand displacement", "method": "radioligand", "setting": "cell membranes", "measurement": "Ki", "value": "4.5 nM"}
{"Structure (SMILES)": "CC(CCc1ccc(O)cc1)NCCc1ccc(O)c(O)c1 (stereo not shown)", "effect on": "ligand displacement", "method": "radioligand", "measurement": "IC50", "value": "1660 nM"}
{"Structure (SMILES)": "Cc1cc(O)cc(C)c1C[C@H](N)C(=O)N1Cc2ccccc2C[C@H]1C(=O)NCC(=O)NC(c1ccccc1)c1ccccc1", "effect on": "ligand displacement", "method": "radioligand", "setting": "cell membranes", "measurement": "Ki", "value": "1.71 nM"}
{"Structure (SMILES)": "Clc1ccc(CSc2nnc(-c3ccccn3)n2Cc2ccco2)cc1Cl", "effect on": "β-arrestin recruitment", "action": "agonist", "method": "imaging", "measurement": "EC50", "value": "> 32000 nM"}
{"Structure (SMILES)": "Oc1cccc([C@@]23CCC[C@@H](C2)N(CCc2ccccc2)C[C@H]3O)c1 (relative stereo)", "effect on": "cell-free assay", "measurement": "Ki", "value": "~5 nM"}
{"Structure (SMILES)": "CC(NCCc1ccc(O)cc1)C(O)c1ccc(O)cc1 (stereo not shown)", "effect on": "ligand displacement", "measurement": "IC50", "value": "9180 nM"}
{"Structure (SMILES)": "CCCCCCCCC[C@@H]1CC(=O)NCC(=O)N[C@H](Cc2ccc(O)cc2)C(=O)NCC(=O)N[C@@H](Cc2ccccc2)C(=O)O1", "effect on": "ligand displacement", "method": "radioligand", "measurement": "IC50", "value": "16000 nM"}
{"Structure (SMILES)": "Cc1ccc(CNC(=O)CNC(=O)[C@@H]2Cc3ccccc3CN2C(=O)[C@@H](N)Cc2c(C)cc(O)cc2C)cc1", "effect on": "ligand displacement", "method": "radioligand", "setting": "cell membranes", "measurement": "Ki", "value": "3.7 nM"}
{"Structure (SMILES)": "CC(CCc1ccccc1)NC(C)C(O)c1ccc(O)cc1 (stereo not shown)", "effect on": "ligand displacement", "method": "radioligand", "measurement": "IC50", "value": "9950 nM"}
{"Structure (SMILES)": "COc1cc(-c2cnc3c(c2)C[C@@]2(OCCCc4ccccc4)[C@H]4Cc5ccc(O)c6c5[C@@]2(CCN4CC2CC2)[C@H]3O6)ccn1", "effect on": "cell-free assay", "measurement": "Ki", "value": "< 10 nM"}
